In ChEMBL document CHEMBL1155777, “Increased survival after gemfibrozil treatment of severe mouse influenza” (Antimicrob Agents Chemother, 2007):

Columns and labels:
H2N2 subtype [1] = test: Antiviral activity against Influenza A virus (A/Japan/305/57(H2N2)) infected BALB/c mouse assessed as infection-induced weight loss at 40 mg/kg, ip administered once daily from day 4 to 10 post viral challenge measured on day 4 postinfection; assay type: functional, Influenza A virus (A/Japan/305/1957(H2N2)); conditions: route intraperitoneal
Outline: (§1)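 Gemfibrozil in 100% propylene glycol, 10 µl/mouse i.p., once daily days 4–10 after virus exposure; vehicle-only controls on the same days. Mice weighed before infection, then daily days 4–12 inclusive; loss tracked against pre-infection weight.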

[2] = Toxicity in mouse assessed as lethal dose; assay type: organism-based; conditions: in vivo
H2N2 subtype [3] = test: Antiviral activity against Influenza A virus (A/Japan/305/57(H2N2)) infected BALB/c mouse assessed as infection-induced weight loss at 60 mg/kg, ip administered once daily from day 4 to 10 post viral challenge measured on day 12 postinfection; assay type: functional, Influenza A virus (A/Japan/305/1957(H2N2)); conditions: route intraperitoneal; outline: as §1
H2N2 subtype [4] = test: Antiviral activity against Influenza A virus (A/Japan/305/57(H2N2)) infected BALB/c mouse assessed as infection-induced weight loss at 20 mg/kg, ip administered once daily from day 4 to 10 post viral challenge measured on day 12 postinfection; assay type: functional, Influenza A virus (A/Japan/305/1957(H2N2)); conditions: route intraperitoneal; outline: as §1
H2N2 subtype [5] = test: Antiviral activity against Influenza A virus (A/Japan/305/57(H2N2)) infected BALB/c mouse assessed as mouse survival at 20 mg/kg, ip administered once daily from day 4 to 10 post viral challenge; assay type: functional, Influenza A virus (A/Japan/305/1957(H2N2)); conditions: 96 h, route intraperitoneal
Outline: (§2)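 Propylene glycol vehicle, 10 µl/mouse i.p., once daily days 4–10 post-infection; vehicle controls. Survival followed 30 days. 20/40/60 mg/kg in one experiment (n = 9–10 per group); 60 mg/kg also pooled from four experiments (vehicle n = 50, drug n = 46). Log rank test on survival time; Cox proportional hazards model for hazard ratios.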

H2N2 subtype [6] = test: Antiviral activity against Influenza A virus (A/Japan/305/57(H2N2)) infected BALB/c mouse assessed as infection-induced weight loss at 20 mg/kg, ip administered once daily from day 4 to 10 post viral challenge measured on day 6 postinfection; assay type: functional, Influenza A virus (A/Japan/305/1957(H2N2)); conditions: route intraperitoneal; outline: as §1
H2N2 subtype [7] = test: Antiviral activity against Influenza A virus (A/Japan/305/57(H2N2)) infected BALB/c mouse assessed as infection-induced weight loss at 20 mg/kg, ip administered once daily from day 4 to 10 post viral challenge measured on day 10 postinfection; assay type: functional, Influenza A virus (A/Japan/305/1957(H2N2)); conditions: route intraperitoneal; outline: as §1
H2N2 subtype [8] = test: Antiviral activity against Influenza A virus (A/Japan/305/57(H2N2)) infected BALB/c mouse assessed as mouse survival at 40 mg/kg, ip administered once daily from day 4 to 10 post viral challenge; assay type: functional, Influenza A virus (A/Japan/305/1957(H2N2)); conditions: 96 h, route intraperitoneal; outline: as §2
Mus musculus [9] = test: Increase in survival of LPS-induced BALB/c mouse severe systemic infection model at 60 mg/kg, ip administered as single dose 1 hr before LPS challenge; assay type: functional; conditions: route intraperitoneal
Outline: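 LPS (E. coli O111:B4) 30 mg/kg i.p.; single 60 mg/kg i.p. dose in propylene glycol given 1 h before LPS; vehicle-only controls. n = 20 per group, single experiment; survival followed 14 days; log rank test.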

H2N2 subtype [10] = test: Antiviral activity against Influenza A virus (A/Japan/305/57(H2N2)) infected BALB/c mouse assessed as infection-induced weight loss at 20 mg/kg, ip administered once daily from day 4 to 10 post viral challenge measured on day 8 postinfection; assay type: functional, Influenza A virus (A/Japan/305/1957(H2N2)); conditions: route intraperitoneal; outline: as §1
H2N2 subtype [11] = test: Antiviral activity against Influenza A virus (A/Japan/305/57(H2N2)) infected BALB/c mouse assessed as infection-induced weight loss at 60 mg/kg, ip administered once daily from day 4 to 10 post viral challenge measured on day 4 postinfection; assay type: functional, Influenza A virus (A/Japan/305/1957(H2N2)); conditions: route intraperitoneal; outline: as §1
H2N2 subtype [12] = test: Antiviral activity against Influenza A virus (A/Japan/305/57(H2N2)) infected BALB/c mouse assessed as infection-induced weight loss at 40 mg/kg, ip administered once daily from day 4 to 10 post viral challenge measured on day 10 postinfection; assay type: functional, Influenza A virus (A/Japan/305/1957(H2N2)); conditions: route intraperitoneal; outline: as §1
H2N2 subtype [13] = test: Antiviral activity against Influenza A virus (A/Japan/305/57(H2N2)) infected BALB/c mouse assessed as infection-induced weight loss at 60 mg/kg, ip administered once daily from day 4 to 10 post viral challenge measured on day 8 postinfection; assay type: functional, Influenza A virus (A/Japan/305/1957(H2N2)); conditions: route intraperitoneal; outline: as §1
Mus musculus [14] = test: Increase in survival of LPS-induced BALB/c mouse severe systemic infection model at 60 mg/kg, ip administered as single dose 2 hrs before LPS challenge; assay type: functional; conditions: route intraperitoneal
H2N2 subtype [15] = test: Antiviral activity against Influenza A virus (A/Japan/305/57(H2N2)) infected BALB/c mouse assessed as infection-induced weight loss at 60 mg/kg, ip administered once daily from day 4 to 10 post viral challenge measured on day 6 postinfection; assay type: functional, Influenza A virus (A/Japan/305/1957(H2N2)); conditions: route intraperitoneal; outline: as §1
H2N2 subtype [16] = test: Antiviral activity against Influenza A virus (A/Japan/305/57(H2N2)) infected BALB/c mouse assessed as mouse survival at 60 mg/kg, ip administered once daily from day 4 to 10 post viral challenge; assay type: functional, Influenza A virus (A/Japan/305/1957(H2N2)); conditions: 96 h, route intraperitoneal; outline: as §2
H2N2 subtype [17] = test: Antiviral activity against Influenza A virus (A/Japan/305/57(H2N2)) infected BALB/c mouse assessed as infection-induced weight loss at 40 mg/kg, ip administered once daily from day 4 to 10 post viral challenge measured on day 12 postinfection; assay type: functional, Influenza A virus (A/Japan/305/1957(H2N2)); conditions: route intraperitoneal; outline: as §1
H2N2 subtype [18] = test: Antiviral activity against Influenza A virus (A/Japan/305/57(H2N2)) infected BALB/c mouse assessed as infection-induced weight loss at 40 mg/kg, ip administered once daily from day 4 to 10 post viral challenge measured on day 6 postinfection; assay type: functional, Influenza A virus (A/Japan/305/1957(H2N2)); conditions: route intraperitoneal; outline: as §1
H2N2 subtype [19] = test: Antiviral activity against Influenza A virus (A/Japan/305/57(H2N2)) infected BALB/c mouse assessed as infection-induced weight loss at 60 mg/kg, ip administered once daily from day 4 to 10 post viral challenge measured on day 10 postinfection; assay type: functional, Influenza A virus (A/Japan/305/1957(H2N2)); conditions: route intraperitoneal; outline: as §1
H2N2 subtype [20] = test: Antiviral activity against Influenza A virus (A/Japan/305/57(H2N2)) infected BALB/c mouse assessed as infection-induced weight loss at 20 mg/kg, ip administered once daily from day 4 to 10 post viral challenge measured on day 4 postinfection; assay type: functional, Influenza A virus (A/Japan/305/1957(H2N2)); conditions: route intraperitoneal; outline: as §1
H2N2 subtype [21] = test: Antiviral activity against Influenza A virus (A/Japan/305/57(H2N2)) infected BALB/c mouse assessed as infection-induced weight loss at 40 mg/kg, ip administered once daily from day 4 to 10 post viral challenge measured on day 8 postinfection; assay type: functional, Influenza A virus (A/Japan/305/1957(H2N2)); conditions: route intraperitoneal; outline: as §1

Cc1ccc(C)c(OCCCC(C)(C)C(=O)O)c1 [GEMFIBROZIL]
Activity (H2N2 subtype [1]): 87% | LD50 [2]: 3160 mg/kg | Activity (H2N2 subtype [3]): 81.8% | Activity (H2N2 subtype [4]): 79% | survival at 20 mg/kg (H2N2 subtype [5]): 30% | Activity (H2N2 subtype [6]): 77.5% | Activity (H2N2 subtype [7]): 75.2% | survival at 40 mg/kg (H2N2 subtype [8]): 44% | survival at 60 mg/kg (Mus musculus [9]): 25% | Activity (H2N2 subtype [10]): 75.1% | Activity (H2N2 subtype [11]): 86.5% | Activity (H2N2 subtype [12]): 73.4% | Activity (H2N2 subtype [13]): 73.2% | survival at 60 mg/kg (Mus musculus [14]): 10% | Activity (H2N2 subtype [15]): 77.1% | survival at 60 mg/kg (H2N2 subtype [16]): 52% | Activity (H2N2 subtype [17]): 77.1% | Activity (H2N2 subtype [18]): 75.6% | Activity (H2N2 subtype [19]): 78% | Activity (H2N2 subtype [20]): 87.9% | Activity (H2N2 subtype [21]): 72.2%
